Source: PMC2797757 (Journal of medicinal chemistry, 2009)
Entries after “also recorded” stand apart in the source; their conditions may differ.

Experiments:
[1] = system: HAOSMC: human aortic smooth muscle cells; assay: Growth inhibition of nontransformed cells, HAOSMC; assay type: cell-based; conditions: read-out: HAOSMC IC50 ± SD
[2] = system: HeLa cervical cancer cells; assay: Cell viability/proliferation assay, HeLa; assay type: cell-based, human; conditions: 24 h, control cells = 100%
Method in brief: (§1)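 Cells grown at 37 °C, 5% CO2, in D-MEM with 10% fetal calf serum, 4 mM glutamine and 2 mM pyruvate; HCT116/chr3 also got 500 μg/mL G418. Seeded at 1 × 10^3 cells/well and treated 24 h later for 24 h from a 10 mM DMSO stock. Vehicle control was 1% DMSO. Tetrazolium reagent added for 4 h at 37 °C, then absorbance read at 492 nm. Quadruplicate, three repeats; results are % of control, mean ± SD.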

[3] = system: HCT116/chr3 human colon cancer cells; assay: Cell viability/proliferation assay, HCT116/chr3; assay type: cell-based; conditions: 24 h, control cells = 100%
Method in brief: as §1

[4] = system: HEK, human embryonic kidney 293 cells; assay: Growth inhibition, MTT, HEK; assay type: cell-based; conditions: read-out: HEK IC50 ± SD; MTT method; incubation 48 h
[5] = system: PtK2: potorous tridactylis kidney epithelial cells; assay: Growth inhibition of nontransformed cells, PtK2; assay type: cell-based, Potorus tridactylis; conditions: read-out: PtK2 IC50 ± SD
tubulin = assay: [3H]Colchicine binding assay; set-up: species or system bovine; conditions: Tubulin 1 μM; [3H]colchicine and inhibitor both 5 μM
[6] = system: A10, rat embryonic aortic smooth muscle cells; assay: Growth inhibition of nontransformed cells, A10; assay type: cell-based; conditions: read-out: A10 IC50 ± SD
[7] = system: HUVEC: human umbilical vein endothelial cells; assay: Growth inhibition of nontransformed cells, HUVEC; assay type: cell-based; conditions: read-out: HUVEC IC50 ± SD
[8] = system: U937, human leukemic monocyte lymphoma cells; assay: Growth inhibition, MTT, U937; assay type: cell-based; conditions: read-out: U937 IC50 ± SD; MTT method; incubation 48 h
[9] = system: Saccharomyces cerevisiae BY4741 wild type strain; assay: Yeast toxicity protocol; assay type: cell-based; conditions: 20 μM, growth recorded after 3 days at 28 °C; for effect on viability/growth of BY4741 strain cells: 18 h incubation; for serial dilution to which cell growth was limited: 10-fold serial cell dilution
Method in brief: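 S. cerevisiae BY4741 (MATa his3Δ1 leu2Δ0 met15Δ0 ura3Δ0) grown at 28 °C in SD minimal medium with 2% glucose. Exponential cells (5 × 10^6/mL) exposed to 20 μM for 18 h at 28 °C, then centrifuged, washed twice with water and resuspended in SD. Serial 10-fold dilutions incubated overnight at 28 °C, spotted on YPD plates, and growth scored after 3 days at 28 °C.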

[10] = system: M14, human melanoma cells; assay: Growth inhibition, MTT, M14; assay type: cell-based; conditions: read-out: M14 IC50 ± SD; MTT method; incubation 48 h
[11] = system: MCF-7 human breast carcinoma cells; assay: Growth of MCF-7 cells; assay type: cell-based; conditions: MCF7, 48 h, read-out: MCF-7 IC50 ± SD
HEK cells = assay: Time-lapse microscopy, HEK cell morphology and growth; assay type: cell-based, human; conditions: 48 h treatment
M14 cells = assay: Time-lapse microscopy, M14 cell morphology and growth; assay type: cell-based, human; conditions: 48 h treatment

Compound: Methyl 5-Bromo-3-(3,4,5-trimethoxybenzoyl)-1H-indole-2-carboxylate [Compound 28]
- IC50 [1]: 55 ± 40 nM
- % of cell proliferation, HeLa ([2]; 0.5 μM): 41±1.1%
- % of cell proliferation, HeLa ([2]; 1 μM): 47±0.4%
- % of cell proliferation, HCT116/chr3 ([3]; 0.5 μM): 59±0.2%
- % of cell proliferation, HCT116/chr3 ([3]; 1 μM): 66±3.5%
- IC50 [4]: 131 ± 3 nM
- IC50 [5]: 110 ± 60 nM
- inhibition colchicine binding (% ± SD) (tubulin): 67±4%
- IC50 [6]: 280 ± 40 nM
- IC50 [7]: 150 nM
- IC50 [8]: 191 ± 7 nM

Compound: Methyl 5-Bromo-3-(3,4,5-trimethoxybenzyl)-1H-indole-2-carboxylate [Compound 29]
- IC50 [1]: 35 ± 7 nM
- % of cell proliferation, HeLa ([2]; 0.5 μM): 52±0.4%
- % of cell proliferation, HeLa ([2]; 1 μM): 45±1.6%
- effect on viability/growth of BY4741 strain cells [9]: significant BY4741 inhibition
- serial dilution to which cell growth was limited [9]: third dilution
- % of cell proliferation, HCT116/chr3 ([3]; 0.5 μM): 51±4.6%
- % of cell proliferation, HCT116/chr3 ([3]; 1 μM): 51±1.6%
- IC50 [4]: 160 ± 5 nM
- IC50 [5]: 270 ± 100 nM
- inhibition colchicine binding (% ± SD) (tubulin): 59±7%
- IC50 [6]: 230 ± 100 nM
- IC50 [10]: 120 ± 10 nM
- IC50 [7]: 140 ± 20 nM
- IC50 [8]: 159 ± 10 nM

Compound: COC(=O)c1[nH]c2ccccc2c1Sc1cc(OC)c(OC)c(OC)c1 [Compound 6]
- IC50 [11]: 25 ± 1 nM

Compound: (5-Methoxy-1H-indol-3-yl)-(3,4,5-trimethoxyphenyl)methanone [Compound 34]
- inhibition colchicine binding (% ± SD) (tubulin): 32±7%

Compound: (5-Bromo-1H-indol-3-yl)(3,4,5-trimethoxyphenyl)methanone [Compound 25]
- inhibition colchicine binding (% ± SD) (tubulin): 45±5%

Compound: COc1cc(Sc2c[nH]c3ccccc23)cc(OC)c1OC [Compound 3]
- IC50 [11]: 34 ± 9 nM

Compound: Ethyl 5-Methoxy-3-(3,4,5-trimethoxybenzyl)-1H-indole-2-carboxylate [Compound 45]
- inhibition colchicine binding (% ± SD) (tubulin): 42±4%

Compound: methyl 5-methoxy-3-(3,4,5-trimethoxyphenylthio)-1H-indole-2-carboxylate [Compound 36]
- effect on viability/growth of BY4741 strain cells [9]: significant inhibitory effects

Compound: COc1cc(Sc2c[nH]c3ccc(Cl)cc23)cc(OC)c1OC [Compound 12]
- IC50 [11]: 77 ± 7 nM

Compound: Methyl 5-Bromo-3-(3,4,5-trimethoxyphenylthio)-1H-indole-2-carboxylate [Compound 27]
- IC50 [1]: 100 ± 30 nM
- % of cell proliferation, HeLa ([2]; 0.5 μM): 53±0.1%
- % of cell proliferation, HeLa ([2]; 1 μM): 60±0.1%
- % of cell proliferation, HCT116/chr3 ([3]; 0.5 μM): 57±0.9%
- % of cell proliferation, HCT116/chr3 ([3]; 1 μM): 62±1.9%
- IC50 [4]: 189 ± 5 nM
- IC50 [5]: 280 ± 30 nM
- inhibition colchicine binding (% ± SD) (tubulin): 75±3%
- IC50 [6]: 230 ± 100 nM
- IC50 [10]: 155 ± 9 nM
- IC50 [7]: 140 ± 20 nM
- IC50 [8]: 177 ± 10 nM

Compound: Ethyl 5-Bromo-3-(3,4,5-trimethoxybenzoyl)-1H-indole-2-carboxylate [Compound 31]
- inhibition colchicine binding (% ± SD) (tubulin): 58±2%

Compound: Ethyl 5-Bromo-3-(3,4,5-trimethoxybenzyl)-1H-indole-2-carboxylate [Compound 32]
- inhibition colchicine binding (% ± SD) (tubulin): 53±4%

Compound: Ethyl 5-Methoxy-3-(3,4,5-trimethoxybenzoyl)-1H-indole-2-carboxylate [Compound 43]
- inhibition colchicine binding (% ± SD) (tubulin): 49±4%

Compound: Ethyl 5-Bromo-3-(3,4,5-trimethoxyphenylthio)-1H-indole-2-carboxylate [Compound 30]
- inhibition colchicine binding (% ± SD) (tubulin): 62±7%

Compound: Methyl 5-Methoxy-3-(3,4,5-trimethoxybenzoyl)-1H-indole-2-carboxylate [Compound 39]
- effect on HEK cell morphology (HEK cells): significant morphologic changes
- IC50 [1]: 35 ± 7 nM
- % of cell proliferation, HeLa ([2]; 0.5 μM): 55±0.7%
- % of cell proliferation, HeLa ([2]; 1 μM): 54±0.3%
- effect on viability/growth of BY4741 strain cells [9]: significant inhibitory effects
- effect on M14 cell morphology (M14 cells): significant morphologic changes
- % of cell proliferation, HCT116/chr3 ([3]; 0.5 μM): 57±3.4%
- % of cell proliferation, HCT116/chr3 ([3]; 1 μM): 55±1.2%
- IC50 [4]: 140 ± 1 nM
- IC50 [5]: 190 ± 20 nM
- inhibition colchicine binding (% ± SD) (tubulin): 78±6%
- IC50 [6]: 95 ± 80 nM
- IC50 [10]: 100 ± 5 nM
- IC50 [7]: 110 ± 60 nM
- IC50 [8]: 155 ± 10 nM

Compound: COc1cc(Cn2cccc2C(=O)O)cc(OC)c1OC [Compound 54, 1-(3,4,5-Trimethoxybenzyl)-1H-pyrrole-2-carboxylic acid]
- effect on viability/growth of BY4741 strain cells [9]: effectively inhibited growth; also recorded: strongly reduced the viability
- serial dilution to which cell growth was limited [9]: first dilution

Compound: CCOC(=O)c1[nH]c2ccc(Cl)cc2c1Sc1cc(OC)c(OC)c(OC)c1 [Compound 18]
- IC50 [11]: 110 ± 2 nM

Compound: Methyl 5-Methoxy-3-(3,4,5-trimethoxybenzyl)-1H-indole-2-carboxylate [Compound 41]
- effect on HEK cell morphology (HEK cells): significant morphologic changes
- IC50 [1]: 70 ± 10 nM
- % of cell proliferation, HeLa ([2]; 0.5 μM): 52±0.7%
- % of cell proliferation, HeLa ([2]; 1 μM): 51±0.2%
- effect on M14 cell morphology (M14 cells): significant morphologic changes
- % of cell proliferation, HCT116/chr3 ([3]; 0.5 μM): 69±6.7%
- % of cell proliferation, HCT116/chr3 ([3]; 1 μM): 69±0.3%
- IC50 [4]: 181 ± 3 nM
- IC50 [5]: 190 ± 200 nM
- inhibition colchicine binding (% ± SD) (tubulin): 59±1%
- IC50 [6]: 130 ± 100 nM
- IC50 [10]: 137 ± 5 nM
- IC50 [7]: 170 ± 50 nM
- IC50 [8]: 189 ± 5 nM
